Results: ChEMBL document CHEMBL4043082, “Clerodane Diterpenoid Glucosides from the Stems of Tinospora sinensis” (J Nat Prod, 2017)

Key:
HeLa = test: Cytotoxicity against human HeLa cells assessed as reduction in cell viability incubated for 48 hrs by MTT assay; assay type: functional, cell-based
Outline: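 HeLa cells seeded at 8 × 10^3 per well, exposed in triplicate to 2.5, 5, 10, 20 and 50 μM of each compound at 37 °C for 48 h; doxorubicin as positive control. MTT (5 mg/mL) added for 4 h, formazan dissolved in DMSO, absorbance at 570 nm; IC50 by Logit method.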

N9 = test: Inhibition of LPS-induced nitric oxide production in mouse N9 cells by Griess reaction based assay; assay type: functional, cell-based
Outline: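 N9 microglial cells activated with LPS; nitrite accumulation in culture supernatants measured by Griess reaction; microglial cell viability checked in parallel by MTT assay.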

Row | Compound | IC50 (N9) | IC50 (HeLa)
1 | COc1cc(/C=C/C(=O)O[C@@H]2C[C@H](OC(C)=O)[C@H](O)[C@@H]3[C@@H]2CC[C@@]2(O)C(=O)O[C@H](c4ccoc4)C[C@@]32C)ccc1O[C@@H]1O[C@H](CO)[C@@H](O)[C@H](O)[C@H]1O | ≥ 100 µM | ≥ 10 µM
2 | COc1cc(/C=C/C(=O)O[C@H]2C[C@H](OC(C)=O)[C@H](O)[C@@H]3[C@@H]2CC[C@@]2(O)C(=O)O[C@H](c4ccoc4)C[C@@]32C)ccc1O[C@@H]1O[C@H](CO)[C@@H](O)[C@H](O)[C@H]1O | ≥ 100 µM | ≥ 10 µM
3 | COc1cc(/C=C/C(=O)O[C@@H]2C[C@H](O)[C@H](O)[C@@H]3[C@@H]2CC[C@@]2(O)C(=O)O[C@H](c4ccoc4)C[C@@]32C)ccc1O[C@@H]1O[C@H](CO)[C@@H](O)[C@H](O)[C@H]1O | ≥ 100 µM | ≥ 10 µM
4 | COc1cc(/C=C/C(=O)O[C@@H]2CC[C@H](O)[C@@H]3[C@@H]2CC[C@@]2(O)C(=O)O[C@H](c4ccoc4)C[C@@]32C)ccc1O[C@@H]1O[C@H](CO)[C@@H](O)[C@H](O)[C@H]1O | ≥ 100 µM | ≥ 10 µM
5 | COc1cc(/C=C/C(=O)O[C@@H]2C[C@H](O)[C@H](OC(C)=O)[C@@H]3[C@@H]2CC[C@@]2(O)C(=O)O[C@H](c4ccoc4)C[C@@]32C)ccc1O[C@@H]1O[C@H](CO)[C@@H](O)[C@H](O)[C@H]1O | ≥ 100 µM | ≥ 10 µM
6 | C[C@@]12C[C@@H](c3ccoc3)OC(=O)[C@]1(O)CC[C@H]1[C@H]2[C@@H](O)[C@@H](O)C[C@H]1O[C@@H]1O[C@H](CO)[C@@H](O)[C@H](O)[C@H]1O | ≥ 100 µM | 8.35 µM
7 | CC(=O)O[C@H]1C[C@@H](O[C@@H]2O[C@H](CO)[C@@H](O)[C@H](O)[C@H]2O)[C@H]2CC[C@@]3(O)C(=O)O[C@H](c4ccoc4)C[C@@]3(C)[C@@H]2[C@H]1O | ≥ 100 µM | ≥ 10 µM
8 | COc1cccc2c1C(=O)c1c(O)c3c(c(O)c1C2=O)C[C@@](O)(C(=O)CO)C[C@@H]3O[C@H]1C[C@H](N)[C@H](O)[C@H](C)O1 [DOXORUBICIN] |  | 0.32 µM

The next lines start with results.

Row | IC50 (N9) | Compound | IC50 (HeLa)
9 | ≥ 100 µM | CC(=O)O[C@@H]1[C@@H]2[C@H](CC[C@@]3(O)C(=O)O[C@H](c4ccoc4)C[C@@]23C)[C@H](O[C@@H]2O[C@H](CO)[C@@H](O)[C@H](O)[C@H]2O)C[C@@H]1O | ≥ 10 µM
10 | ≥ 100 µM | COc1cc(/C=C\C(=O)O[C@@H]2C[C@H](OC(C)=O)[C@H](O)[C@@H]3[C@@H]2CC[C@@]2(O)C(=O)O[C@H](c4ccoc4)C[C@@]32C)ccc1O[C@@H]1O[C@H](CO)[C@@H](O)[C@H](O)[C@H]1O | ≥ 10 µM
11 | ≥ 100 µM | C[C@@]12C[C@@H](c3ccoc3)OC(=O)[C@]1(O)CC[C@]1(C)[C@H]2[C@H]2C=C[C@]1(O[C@@H]1O[C@H](CO)[C@@H](O)[C@H](O)[C@H]1O)C(=O)O2 | ≥ 10 µM
12 | ≥ 100 µM | CC(=O)O[C@@H]1[C@@H]2[C@H](CC[C@@]3(O)C(=O)O[C@H](c4ccoc4)C[C@@]23C)[C@H](O[C@@H]2O[C@H](CO)[C@@H](O)[C@H](O)[C@H]2O)C[C@@H]1OC(C)=O | ≥ 10 µM
13 | ≥ 100 µM | COc1cc(/C=C/C(=O)O[C@H]2C[C@H](O)[C@H](O)[C@@H]3[C@@H]2CC[C@@]2(O)C(=O)O[C@H](c4ccoc4)C[C@@]32C)ccc1O[C@@H]1O[C@H](CO)[C@@H](O)[C@H](O)[C@H]1O | ≥ 10 µM
14 | ≥ 100 µM | C[C@@]12CC[C@@]3(O)C(=O)O[C@H](c4ccoc4)C[C@@]3(C)[C@@H]1[C@@H](O[C@@H]1O[C@H](CO)[C@@H](O)[C@H](O)[C@H]1O)C=CC2=O | ≥ 10 µM
